Data: ChEMBL document CHEMBL2424625, “Synthesis and structure-activity relationships of novel indazolyl glucocorticoid receptor partial agonists” (Bioorg Med Chem Lett, 2013)
The source made the active and inactive calls. The calls are words filed in the database; no cut-off is given here.

Legend:
[1] = target: T1, Glucocorticoid receptor (Homo sapiens) (UniProt P04150); assay: Transactivation activity at glucocorticoid receptor ligand binding domain (unknown origin) expressed in human Hela cells co-expressing GAL4 DNA binding domain assessed as NP-1-stimulated GRE activation by luciferase reporter gene assay relative to dexamethasone; assay type: cell-based
T1 sequence (whole entry): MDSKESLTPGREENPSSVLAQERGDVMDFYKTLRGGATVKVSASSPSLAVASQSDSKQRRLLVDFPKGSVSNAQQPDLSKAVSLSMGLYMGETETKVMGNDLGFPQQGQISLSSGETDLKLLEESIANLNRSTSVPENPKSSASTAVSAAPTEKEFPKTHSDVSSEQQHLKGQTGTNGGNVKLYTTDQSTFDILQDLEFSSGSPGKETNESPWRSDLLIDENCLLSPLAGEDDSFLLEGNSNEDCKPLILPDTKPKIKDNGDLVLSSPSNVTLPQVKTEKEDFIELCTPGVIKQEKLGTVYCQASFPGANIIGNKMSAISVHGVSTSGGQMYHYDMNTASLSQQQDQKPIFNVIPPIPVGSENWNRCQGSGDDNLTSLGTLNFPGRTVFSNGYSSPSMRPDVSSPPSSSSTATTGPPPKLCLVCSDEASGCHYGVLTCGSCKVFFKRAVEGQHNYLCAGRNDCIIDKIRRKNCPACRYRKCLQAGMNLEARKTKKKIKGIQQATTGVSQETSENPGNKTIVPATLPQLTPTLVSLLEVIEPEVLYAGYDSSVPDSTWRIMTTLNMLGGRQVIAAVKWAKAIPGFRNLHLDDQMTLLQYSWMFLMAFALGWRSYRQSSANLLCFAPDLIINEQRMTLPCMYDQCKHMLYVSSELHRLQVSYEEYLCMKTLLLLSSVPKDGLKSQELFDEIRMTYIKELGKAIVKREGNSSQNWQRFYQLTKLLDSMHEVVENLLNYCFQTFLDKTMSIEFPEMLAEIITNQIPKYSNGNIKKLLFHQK
Summary of the method: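 HeLa line (NP-1) stably transfected with a GR-LBD chimera cloned into a GAL4 luciferase reporter was run in agonist mode. Direct GR-LBD activation was read as increased luciferase activity. […] Values are means of two or more experiments in triplicate.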

Glucocorticoid receptor [2] = target: T2, Glucocorticoid receptor (Homo sapiens, UniProt P04150); assay: Transactivation activity at glucocorticoid receptor ligand binding domain (unknown origin) expressed in human Hela cells co-expressing GAL4 DNA binding domain assessed as NP-1-stimulated GRE activation by luciferase reporter gene assay; assay type: cell-based
T2 sequence (P04150 whole entry): T1 sequence (whole entry)

[3] = target: T1, Glucocorticoid receptor (Homo sapiens); assay: Transrepression activity at glucocorticoid receptor in human A549 cells assessed as inhibition of PMA-stimulated AP1 response element by luciferase reporter gene assay relative to dexamethasone; assay type: cell-based
Summary of the method: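 Transrepression of AP-1 was run in A549 lung epithelial cells. […] Values are means of two or more experiments in triplicate.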

[4] = target: T1, Glucocorticoid receptor (Homo sapiens); assay: Transrepression activity at glucocorticoid receptor in human A549 cells assessed as inhibition of IL1beta-stimulated NFkappaB-dependent E-selectin transcription by luciferase reporter gene assay relative to dexamethasone; assay type: cell-based
Summary of the method: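 In A549 lung epithelial cells, NFkB activity was induced with IL-1β (0.5 ng/ml). Inhibition was quantitated as decreased luciferase activity. […] Values are means of two or more experiments in triplicate.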

Glucocorticoid receptor [5] = target: T2, Glucocorticoid receptor; assay: Transrepression activity at glucocorticoid receptor in human A549 cells assessed as inhibition of PMA-stimulated AP1 response element by luciferase reporter gene assay; assay type: cell-based
Glucocorticoid receptor [6] = target: T2, Glucocorticoid receptor; assay: Transrepression activity at glucocorticoid receptor in human A549 cells assessed as inhibition of IL1beta-stimulated NFkappaB-dependent E-selectin transcription by luciferase reporter gene assay; assay type: cell-based
Glucocorticoid receptor [7] = target: T2, Glucocorticoid receptor; assay: Binding affinity to glucocorticoid receptor (unknown origin) by fluorescence assay
[8] = target: T1, Glucocorticoid receptor (Homo sapiens); assay: Partial agonist activity at glucocorticoid receptor (unknown origin) by fluorescence assay

Row | SMILES | Efficacy [1] [%] | EC50 (Glucocorticoid receptor [2]) [nM] | Efficacy [3] [%] | Efficacy [4] [%] | EC50 (Glucocorticoid receptor [5]) [nM] | EC50 (Glucocorticoid receptor [6]) [nM] | Ki (Glucocorticoid receptor [7]) [nM] | Activity [8]
1 | CCS(=O)(=O)NCC(C)[C@@H](c1ccccc1)c1ccc2c(cnn2-c2ccc(F)cc2)c1 (stereo partly drawn) | 111 | 12.8 | 96 | 100 | 4.3 | 1.8 | 0.87 | –
2 | CC(C)(CNC(=O)C(F)(F)F)[C@@H](c1ccccc1)c1ccc2c(cnn2-c2ccc(F)cc2)c1 | – | > 10000 | 44 | 39 | 725 | 124 | 1.74 | –
3 | CCS(=O)(=O)NCC(C)(C)[C@@H](c1ccccc1)c1ccc2c(cnn2-c2ccc(F)cc2)c1 | 19 | 214 | 84 | 87 | 28.8 | 15.6 | 0.72 | –
4 | CC(C)C[C@@H](c1ccc2c(cnn2-c2ccc(F)cc2)c1)C(C)(C)CNC(=O)CC(F)(F)F | 81 | 262 | 101 | 96 | 61 | 38 | 1.3 | –
5 | CC(C)C[C@@H](c1ccc2c(cnn2-c2ccc(F)cc2)c1)C(C)(C)CNC(=O)NCC(F)(F)F | 58 | 501 | 86 | 85 | 118 | 87 | 1.42 | –
6 | CC(C)(CNS(C)(=O)=O)[C@@H](c1ccccc1)c1ccc2c(cnn2-c2ccc(F)cc2)c1 | 32 | 148 | 86 | 97 | 20.5 | 19.1 | 0.53 | –
7 | CC(CNC(=O)CC(F)(F)F)[C@@H](c1ccccc1)c1ccc2c(cnn2-c2ccc(F)cc2)c1 (single isomer, unassigned) [listing 1 of 2 here] | 52 | – | 84 | – | – | – | – | –
8 | CC(C)(CNC(=O)NCC(F)(F)F)[C@@H](c1ccccc1)c1ccc2c(cnn2-c2ccc(F)cc2)c1 | – | > 10000 | 66 | 55 | 252 | 393 | 10.2 | –
9 | CCCS(=O)(=O)NCC(C)(C)[C@@H](c1ccccc1)c1ccc2c(cnn2-c2ccc(F)cc2)c1 | – | > 10000 | 66 | 63 | 143 | 86 | 1.51 | –
10 | CC(C)C[C@@H](c1ccc2c(cnn2-c2ccc(F)cc2)c1)C(C)(C)CNC(=O)NC(C)(C)C | 86 | 126 | 100 | 94 | 25 | 11.3 | 3.6 | –
11 | CC(CNC(=O)CC(F)(F)F)[C@@H](c1ccccc1)c1ccc2c(cnn2-c2ccc(F)cc2)c1 (stereo in doubt; 3i) [listing 1 of 2 here] | 102 | – | 88 | – | – | – | – | –
12 | CC(CNC(=O)CC(F)(F)F)[C@@H](c1ccccc1)c1ccc2c(cnn2-c2ccc(F)cc2)c1 (stereo in doubt; 3i) [listing 2 of 2 here] | – | 20.7 | – | – | 7.5 | – | 2.4 | –
13 | CC(C)(CNS(=O)(=O)C1CC1)[C@@H](c1ccccc1)c1ccc2c(cnn2-c2ccc(F)cc2)c1 | 19 | 261 | 76 | 82 | 26.8 | 29.3 | 1.15 | –
14 | CC(C)(C)CC(=O)NCC(C)(C)[C@@H](c1ccccc1)c1ccc2c(cnn2-c2ccc(F)cc2)c1 | – | > 10000 | 62 | 46 | 215 | 138 | 1.9 | –
15 | CC(CNS(=O)(=O)CC(F)(F)F)[C@@H](c1ccccc1)c1ccc2c(cnn2-c2ccc(F)cc2)c1 (stereo partly drawn) | 112 | 26 | 97 | 105 | 5.2 | 0.66 | 1.34 | –
16 | CC(CNC(=O)CC(F)(F)F)[C@@H](c1ccccc1)c1ccc2c(cnn2-c2ccc(F)cc2)c1 (single isomer, unassigned) [listing 2 of 2 here] | – | 374 | – | – | 52 | – | 2.3 | –
17 | CC(CNS(C)(=O)=O)[C@@H](c1ccccc1)c1ccc2c(cnn2-c2ccc(F)cc2)c1 (stereo partly drawn) | 101 | 24 | 100 | 105 | 8.4 | 1.4 | 0.93 | –
18 | CC(=O)NCC(C)(C)[C@@H](c1ccccc1)c1ccc2c(cnn2-c2ccc(F)cc2)c1 | – | – | – | 58 | > 5000 | 1150 | 2.4 | –
19 | CC(C)(C)C(=O)NCC(C)(C)[C@@H](c1ccccc1)c1ccc2c(cnn2-c2ccc(F)cc2)c1 | 25 | 394 | 100 | 80 | 78 | 23 | 2 | Active
20 | CC(C)(CNC(=O)Cc1ccccc1)[C@@H](c1ccccc1)c1ccc2c(cnn2-c2ccc(F)cc2)c1 | 100 | 977 | 33 | – | 2520 | – | – | –
